Activity calls are given as the source filed them. The calls are words filed in the database; no cut-off is given here. Square brackets hold non-standard residues; d marks the D form. Peptide text beside a SMILES is read from it. * marks the point of attachment. 1Nal = N[C@@H](Cc1cccc2ccccc12)C(=O)O; 2Nal = N[C@@H](Cc1ccc2ccccc2c1)C(=O)O; Cbz = O=C(OCc1ccccc1)*
Key:
[1] = Inhibition of chymotrypsin-like activity of 20S proteasome from human erythrocyte
Summary of the method: (§1)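 Substrates were Suc-Leu-Leu-Val-Tyr-AMC (chymotrypsin-like), Ac-Arg-Leu-Arg-AMC (trypsin-like) and Z-Leu-Leu-Glu-βNA (PGPH). Hydrolysis was read by fluorescence at ex 355 / em 460 nm against DMSO solvent controls.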

[2] = Inhibition of trypsin-like activity of 20S proteasome from human erythrocyte; summary of the method: as §1
[3] = Inhibition of peptidylglutamyl peptide hydrolyzing-like activity of 20S proteasome from human erythrocyte; summary of the method: as §1
[4] = Inhibition of 20S proteasome from human erythrocyte; summary of the method: as §1
EMT6 [5] = experiment: Inhibition of proteasome in mouse EMT6 cell lysate assessed as cleavage of Suc-leu-leu-val-Tyr-AMC at 100 nM after 15 mins; design: scale not given: the % may be the effect or the level left
EMT6 [6] = experiment: Inhibition of proteasome in mouse EMT6 cell lysate assessed as cleavage of Suc-leu-leu-val-Tyr-AMC at 100 nM after 30 mins; design: scale not given: the % may be the effect or the level left
EMT6 [7] = experiment: Inhibition of proteasome in mouse EMT6 cell lysate assessed as cleavage of Suc-leu-leu-val-Tyr-AMC at 100 nM after 60 mins; design: scale not given: the % may be the effect or the level left
J558L [8] = experiment: Inhibition of proteasome in mouse J558L cell lysate assessed as cleavage of Suc-leu-leu-val-Tyr-AMC at 100 nM after 30 mins; design: scale not given: the % may be the effect or the level left
J558L [9] = experiment: Inhibition of proteasome in mouse J558L cell lysate assessed as cleavage of Suc-leu-leu-val-Tyr-AMC at 100 nM after 60 mins; design: scale not given: the % may be the effect or the level left
J558L [10] = experiment: Inhibition of proteasome in mouse J558L cell lysate assessed as cleavage of Suc-leu-leu-val-Tyr-AMC at 100 nM after 15 mins; design: scale not given: the % may be the effect or the level left
EMT6 [11] = experiment: Inhibition of proteasome in mouse EMT6 cell lysate assessed as cleavage of Suc-leu-leu-val-Tyr-AMC at 1000 nM after 15 mins; design: scale not given: the % may be the effect or the level left
EMT6 [12] = experiment: Inhibition of proteasome in mouse EMT6 cell lysate assessed as cleavage of Suc-leu-leu-val-Tyr-AMC at 1000 nM after 30 mins; design: scale not given: the % may be the effect or the level left
EMT6 [13] = experiment: Inhibition of proteasome in mouse EMT6 cell lysate assessed as cleavage of Suc-leu-leu-val-Tyr-AMC at 1000 nM after 60 mins; design: scale not given: the % may be the effect or the level left
J558L [14] = experiment: Inhibition of proteasome in mouse J558L cell lysate assessed as cleavage of Suc-leu-leu-val-Tyr-AMC at 1000 nM after 15 mins; design: scale not given: the % may be the effect or the level left
J558L [15] = experiment: Inhibition of proteasome in mouse J558L cell lysate assessed as cleavage of Suc-leu-leu-val-Tyr-AMC at 1000 nM after 30 mins; design: scale not given: the % may be the effect or the level left
J558L [16] = experiment: Inhibition of proteasome in mouse J558L cell lysate assessed as cleavage of Suc-leu-leu-val-Tyr-AMC at 1000 nM after 60 mins; design: scale not given: the % may be the effect or the level left
J558L [17] = experiment: Cytotoxicity against mouse J558L cells after 24 hrs by MTT assay; assay type: functional, cell-based
Summary of the method: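 Murine J558L myeloma cells grown in RPMI-1640 with 10% heat-inactivated FCS, antibiotics, 2-mercaptoethanol and 2 mM L-glutamine. Cells were seeded at 3 × 10³ per well and compounds were added the next day. MTT at 1 mg/mL was present for the last 4 h. Cells were lysed in SDS/DMF buffer at pH 4.7 overnight and read at 570 nm. Viability is (A_e − A_b)×100/(A_c − A_b), relative to medium-only cultures.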

EMT6 [18] = experiment: Cytotoxicity against mouse EMT6 cells after 24 hrs by crystal violet staining

IC50 [1] | IC50 [2] | IC50 [3] | Ki [4] | Activity (EMT6 [5]) | Activity (EMT6 [6]) | Activity (EMT6 [7]) | Activity (J558L [8]) | Activity (J558L [9]) | Activity (J558L [10]) | Activity (EMT6 [11]) | Activity (EMT6 [12]) | Activity (EMT6 [13]) | Activity (J558L [14]) | Activity (J558L [15]) | Activity (J558L [16]) | Structure (SMILES) | Activity (J558L [17]) | Activity (EMT6 [18])
– | – | – | – | 20% | 25% | 35% | 44% | 60% | 32% | 12% | 14% | 19% | 15% | 25% | 44% | CC(C)C[C@@H](C=O)NC(=O)[C@H](CC(C)C)NC(=O)[C@H](CC(C)C)NC(=O)OCc1ccccc1 (stereo in doubt; 2) | – | –
> 100 µM | > 100 µM | > 100 µM | – | – | – | – | – | – | – | – | – | – | – | – | – | CC(C)CC(NC(=O)[C@@H](CC(C)C)NC(=O)OCc1ccccc1)C(=O)N[C@H](C=O)CC(C)C (single isomer, unassigned; (+)) [listing 2 of 2 here] | – | –
5.46 µM | > 100 µM | > 100 µM | – | – | – | – | – | – | – | – | – | – | – | – | – | CC(C)C[C@@H](C=O)NC(=O)[C@H](CC(C)C)NC(=O)[C@H](CC(C)C)NC(=O)OCc1ccccc1 (stereo in doubt) [MG-132] | – | –
– | – | – | – | 71% | 77% | 86% | 91% | 95% | 84% | 29% | 37% | 50% | 71% | 72% | 74% | CC(C)C[C@@H](C=O)NC(=O)[C@H](CC(C)C)NC(=O)[C@H](CC(C)C)NC(=O)OCc1ccccc1 (stereo in doubt) | – | –
9.81 µM | > 100 µM | 11.3 µM | – | 90% | 90% | 91% | 89% | 89% | 87% | 62% | 70% | 78% | 58% | 66% | 71% | CC(C)C[C@H](C=O)NC(=O)[C@@H](CC(C)C)NC(=O)[C@@H](CC(C)C)NC(=O)OCc1ccccc1 | – | –
– | – | – | – | 110% | 103% | 99% | 105% | 107% | 104% | 118% | 111% | 106% | 107% | 106% | 106% | CC(C)CC(NC(=O)[C@H](CC(C)C)NC(=O)OCc1ccccc1)C(=O)N[C@@H](C=O)CC(C)C (stereo in doubt; (+)) [listing 1 of 2 here] | – | –
> 100 µM | > 100 µM | > 100 µM | – | – | – | – | – | – | – | – | – | – | – | – | – | CC(C)CC(NC(=O)[C@H](CC(C)C)NC(=O)OCc1ccccc1)C(=O)N[C@@H](C=O)CC(C)C (stereo in doubt; (+)) [listing 2 of 2 here] | – | –

The remaining lines, values behind:

Structure (SMILES) | IC50 [1] | IC50 [2] | IC50 [3] | Ki [4] | Activity (EMT6 [5]) | Activity (EMT6 [6]) | Activity (EMT6 [7]) | Activity (J558L [8]) | Activity (J558L [9]) | Activity (J558L [10]) | Activity (EMT6 [11]) | Activity (EMT6 [12]) | Activity (EMT6 [13]) | Activity (J558L [14]) | Activity (J558L [15]) | Activity (J558L [16]) | Activity (J558L [17]) | Activity (EMT6 [18])
CC(C)CC(NC(=O)[C@H](CC(C)C)NC(=O)OCc1ccccc1)C(=O)N[C@@H](C=O)CC(C)C (stereo in doubt; (-)) [listing 1 of 2 here] | 0.97 µM | 91.3 µM | 22.8 µM | – | – | – | – | – | – | – | – | – | – | – | – | – | – | –
CC(C)CC(NC(=O)[C@@H](CC(C)C)NC(=O)OCc1ccccc1)C(=O)N[C@H](C=O)CC(C)C (stereo in doubt) [listing 1 of 2 here] | 1.79 µM | – | 17.2 µM | – | – | – | – | – | – | – | – | – | – | – | – | – | – | –
CC(C)C[C@@H](C=O)NC(=O)[C@H](CC(C)C)NC(=O)[C@H](CC(C)C)NC(=O)OCc1ccccc1 (stereo in doubt; 2) [MG-132] | 0.89 µM | 104 µM | 5.7 µM | 4 nM | – | – | – | – | – | – | – | – | – | – | – | – | – | –
CC(C)CC(NC(=O)[C@@H](CC(C)C)NC(=O)OCc1ccccc1)C(=O)N[C@H](C=O)CC(C)C (single isomer, unassigned; (+)) [listing 1 of 2 here] | – | – | – | – | 97% | 95% | 95% | 118% | 123% | 115% | 104% | 100% | 99% | 114% | 117% | 121% | – | –
CC(C)C[C@H](NC(=O)[C@@H](CC(C)C)NC(=O)OCc1ccccc1)C(=O)N[C@@H](C=O)CC(C)C | > 100 µM | > 100 µM | > 100 µM | – | – | – | – | 110% | 112% | 100% | – | – | – | 102% | 96% | 99% | – | –
CC(C)CC(NC(=O)[C@@H](CC(C)C)NC(=O)OCc1ccccc1)C(=O)N[C@H](C=O)CC(C)C (stereo in doubt) [listing 2 of 2 here] | – | – | – | – | 87% | 85% | 84% | 77% | 82% | 71% | 61% | 61% | 67% | 30% | 40% | 53% | – | –
CC(C)C[C@@H](C=O)NC(=O)[C@@H](CC(C)C)NC(=O)[C@H](CC(C)C)NC(=O)OCc1ccccc1 | 0.22 µM | 34.4 µM | 2.95 µM | – | 17% | 22% | 31% | 36% | 50% | 25% | 5% | 7% | 13% | 11% | 21% | 38% | inactive | inactive
CC(C)C[C@H](NC(=O)[C@H](Cc1ccccc1)NC(=O)c1cnccn1)B(O)O [BORTEZOMIB] | – | – | – | 0.62 nM | – | – | – | – | – | – | – | – | – | – | – | – | – | –
CC(C)CC(NC(=O)[C@H](CC(C)C)NC(=O)OCc1ccccc1)C(=O)N[C@@H](C=O)CC(C)C (stereo in doubt; (-)) [listing 2 of 2 here] | – | – | – | – | 95% | 91% | 91% | 93% | 94% | 92% | 44% | 46% | 53% | 55% | 64% | 77% | – | –
CC(C)C[C@@H](C=O)NC(=O)[C@H](Cc1cccc2ccccc12)NC(=O)[C@H](Cc1ccc2ccccc2c1)NC(=O)OCc1ccccc1 (Cbz-[2Nal]-[1Nal]-Leu-aldehyde) | – | – | – | 0.015 nM | – | – | – | – | – | – | – | – | – | – | – | – | – | –
